This is an account of results in ChEMBL document CHEMBL4265982, “Hybrid compounds from chalcone and 1,2-benzothiazine pharmacophores as selective inhibitors of alkaline phosphatase isozymes” (Eur J Med Chem, 2018).

In assay [1] the target is T1, Alkaline phosphatase, tissue-nonspecific isozyme (Homo sapiens, UniProt P05186).
T1 sequence (P05186 whole entry): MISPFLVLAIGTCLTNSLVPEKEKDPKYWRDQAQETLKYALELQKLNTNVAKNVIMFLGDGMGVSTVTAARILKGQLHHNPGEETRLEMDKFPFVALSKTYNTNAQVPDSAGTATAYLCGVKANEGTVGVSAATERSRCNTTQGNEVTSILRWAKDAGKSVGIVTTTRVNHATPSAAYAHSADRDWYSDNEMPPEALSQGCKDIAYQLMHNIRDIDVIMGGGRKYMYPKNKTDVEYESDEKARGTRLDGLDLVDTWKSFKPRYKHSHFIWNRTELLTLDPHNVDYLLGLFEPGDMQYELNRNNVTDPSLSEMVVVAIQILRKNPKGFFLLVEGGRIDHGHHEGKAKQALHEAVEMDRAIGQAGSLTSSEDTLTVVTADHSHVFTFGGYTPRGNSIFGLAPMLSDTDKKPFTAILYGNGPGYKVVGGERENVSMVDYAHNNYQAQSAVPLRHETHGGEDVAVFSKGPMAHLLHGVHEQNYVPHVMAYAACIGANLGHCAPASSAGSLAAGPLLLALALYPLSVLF
Put plainly: Inhibition of human TNAP expressed in African green monkey COS7 cell membranes using CDP-star as substrate pretreated for 5 to 10 mins followed by substrate addition and measured after 15 to 20 mins by […].

For assay [2], the species on record is Homo sapiens. In words: Selectivity index, ratio of IC50 for human TNAP expressed in African green monkey COS7 cell membranes to IC50 for human IAP expressed in African green monkey COS7 cell membranes. An outline of the steps:
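Ratio of IC50 at h-TNAP to IC50 at h-IAP. Each IC50 is from the CDP-Star luminescence assay on lysates of transfected COS-7 cells, pH 9.8 DEA buffer. Index > 1 means selectivity for h-IAP; < 1 means selectivity for h-TNAP.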

Assay [3] addresses T2, Intestinal-type alkaline phosphatase (Homo sapiens, UniProt P09923). Put plainly: Inhibition of human IAP expressed in African green monkey COS7 cell membranes using CDP-star as substrate pretreated for 5 to 10 mins followed by substrate addition and measured after 15 to 20 mins by […]. The gist of the method: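 Enzyme from transfected COS-7 lysates (h-TNAP 46 ng/well, h-IAP 57 ng/well), stored with 7.5% glycerol at -80 °C. Inhibitor tested up to 200 μM, final DMSO 1%, in 3 M DEA pH 9.8 with 2.5 mM MgCl2 and 0.05 mM ZnCl2. Preincubation 37 °C for 5–10 min, then CDP-Star added. Luminescence read after 15–20 min. IC50 from curve fitting, mean ± SEM, n = 3.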
Target sequence in this assay (P09923 whole entry): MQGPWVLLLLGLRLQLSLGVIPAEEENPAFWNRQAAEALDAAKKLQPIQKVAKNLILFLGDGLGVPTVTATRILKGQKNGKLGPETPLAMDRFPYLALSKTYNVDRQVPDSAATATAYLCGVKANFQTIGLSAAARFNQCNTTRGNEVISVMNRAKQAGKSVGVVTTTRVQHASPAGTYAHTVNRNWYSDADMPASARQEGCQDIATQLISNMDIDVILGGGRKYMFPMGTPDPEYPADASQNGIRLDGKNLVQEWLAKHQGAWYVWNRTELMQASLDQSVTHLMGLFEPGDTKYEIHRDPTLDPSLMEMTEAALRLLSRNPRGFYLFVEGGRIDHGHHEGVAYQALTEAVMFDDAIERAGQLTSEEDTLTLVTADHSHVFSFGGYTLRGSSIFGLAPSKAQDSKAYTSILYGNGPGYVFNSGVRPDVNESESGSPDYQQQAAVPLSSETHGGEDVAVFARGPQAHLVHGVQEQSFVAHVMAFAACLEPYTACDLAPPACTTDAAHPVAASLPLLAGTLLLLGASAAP

Assay [4] has as its system HeLa. In words: Cytotoxicity against human HeLa cells assessed as cell growth inhibition at 100 uM after 24 hrs by MTT assay. It is filed as functional. Conditions: read-out: GI. An outline of the steps:
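HeLa cells seeded overnight at 2.5 × 10⁴ cells/mL, then exposed to compound (final 100 μM) for 24 h at 37 °C. MTT (5 μg/well) added for 4 h, then solubilised with 50% isopropanol/10% SDS. OD read at 570 nm minus 690 nm background. Percent inhibition relative to untreated control; triplicate, mean of three independent experiments ± SEM.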
In general terms: Tetrazolium dyes change colour on reduction, which living cells bring about.

The target in assay [5] is T3, Alkaline phosphatase, tissue-nonspecific isozyme (Homo sapiens) (UniProt P05186).
T3 sequence (whole entry): T1 sequence (P05186 whole entry)
Put plainly: Non-competitive inhibition of human TNAP expressed in African green monkey COS7 cell membranes up to 0.3 uM using CDP-star as substrate pretreated for 5 to 10 mins followed by substrate addition and measured after 15 to 20 mins by double reciprocal plot analysis. The gist of the method:
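Kinetics: double reciprocal plots of initial velocity versus CDP-Star concentration at several inhibitor concentrations. Enzyme is lysate of COS-7 cells transfected with h-TNAP plasmid (lipofectamine, 5 h, 37 °C, harvested 40–72 h). Buffer 3 M DEA pH 9.8, 2.5 mM MgCl2, 0.05 mM ZnCl2. Preincubation 5–10 min at 37 °C, luminescence read 15–20 min after substrate.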

The target of assay [6] is T3, Alkaline phosphatase, tissue-nonspecific isozyme (Homo sapiens). Put plainly: Potency index, ratio of levamisole IC50 to test compound IC50 for human TNAP.
The target in assay [7] is T2, Intestinal-type alkaline phosphatase. In words: Competitive inhibition of human IAP expressed in African green monkey COS7 cell membranes up to 1.5 uM using CDP-star as substrate pretreated for 5 to 10 mins followed by substrate addition and measured after 15 to 20 mins by double reciprocal plot analysis.
Target sequence in this assay (P09923 whole entry, looked up): as the sequence (P09923 whole entry) above

The source made the active and inactive calls. The rule behind the calls is not given here. Bounds are passed on as bounds.

One may read the IC50 as the concentration that gives 50% inhibition. For `N[C@@H](Cc1ccccc1)C(=O)O` [PHENYLALANINE], the 50% inhibitory concentration (IC50) in assay [1] is > 200 µM. In addition, the Ratio IC50 in assay [2] is > 2.

With `c1ccc([C@H]2CN3CCSC3=N2)cc1` [LEVAMISOLE], in assay [3], the 50% inhibitory concentration (IC50) was > 200 µM.

Take `Cc1ccccc1/C=C1\NS(=O)(=O)c2ccccc2C1=O`: the figures for the IC50 in assay [1] and in assay [3] were 2.36 µM and 3.75 µM, respectively. In addition, the Ratio IC50 in assay [2] was determined as 0.6. In addition, in assay [4], the inhibition of growth at 100 µM was 7%.

As to `O=C1/C(=C/c2ccc(F)cc2)NS(=O)(=O)c2ccccc21`, the 50% inhibitory concentration (IC50) in assay [1] was found to be 1.35 µM; in assay [3], 3.06 µM. The Ratio IC50 in assay [2] was determined as 0.4. The inhibition of growth at 100 µM in assay [4] worked out at 41%.

Turning to `O=C1/C(=C/c2c(F)cccc2F)NS(=O)(=O)c2ccccc21`, the IC50 in assay [1] was 1.53 µM; in assay [3] it was 10.6 µM. Also, the Ratio IC50 in assay [2] is 0.1. The inhibition of growth at 100 µM in assay [4] was determined as 17%.

As to `O=C1/C(=C/c2cccc(Cl)c2)NS(=O)(=O)c2ccccc21`, the IC50 in assay [1] is > 200 µM; in assay [3], 3.77 µM. The Ratio IC50 in assay [2] is > 50. Further, the inhibition of growth at 100 µM in assay [4] was 64%.

Regarding `COc1ccccc1/C=C1\NS(=O)(=O)c2ccccc2C1=O`, the 50% inhibitory concentration (IC50) in assay [1] is 2.59 µM; in assay [3], 1.24 µM. Also, the Ratio IC50 in assay [2] amounted to 2.1. The inhibition of growth at 100 µM in assay [4] is 17%.

With `O=C1/C(=C/c2ccc(Cl)cc2Cl)NS(=O)(=O)c2ccccc21`, the IC50 was > 200 µM in assay [1] and 4.96 µM in assay [3]. For the same compound, in assay [2], the Ratio IC50 was > 53. Besides, in assay [4], the inhibition of growth at 100 µM stood at 59%.

In the case of `O=C1/C(=C/c2cccc(Br)c2)NS(=O)(=O)c2ccccc21`, the IC50 in assay [1] was > 200 µM; in assay [3], 2.55 µM. Moreover, the Ratio IC50 in assay [2] was > 26. Moreover, the inhibition of growth at 100 µM in assay [4] was found to be 65%.

Consider `O=C1/C(=C/c2ccccc2)NS(=O)(=O)c2ccccc21`, for which the concentration for half-maximal inhibition (IC50) was 0.66 µM in assay [1] and 1.78 µM in assay [3]. Moreover, the Ratio IC50 in assay [2] was determined as 0.4. In assay [4], the inhibition of growth at 100 µM is 19%.

As to `O=C1/C(=C/c2cccc(O)c2)NS(=O)(=O)c2ccccc21`, the figures for the half-maximal inhibitory concentration (IC50) in assay [1] and in assay [3] were 3.57 µM and 1.21 µM, respectively. Also, in assay [2], the Ratio IC50 came to 3. Moreover, in assay [4], the inhibition of growth at 100 µM came to 15%.

For `O=C1/C(=C/c2ccc(Br)cc2)NS(=O)(=O)c2ccccc21`, the IC50 in assay [1] came to 1.43 µM; in assay [3], 3.69 µM. Also, in assay [2], the Ratio IC50 worked out at 0.4. The inhibition of growth at 100 µM in assay [4] amounted to 59%.

Turning to `O=C1/C(=C/c2ccc(Cl)cc2)NS(=O)(=O)c2ccccc21`, the concentration for half-maximal inhibition (IC50) amounted to 0.25 µM in assay [1] and 4.35 µM in assay [3]. The values for the Ratio IC50 in assay [2] and in assay [6] were 0.1 and 80, respectively. Also, the inhibition of growth at 100 µM in assay [4] came to 55%. In addition, in assay [5], the inhibition result is “Active”.

Regarding `O=C1/C(=C/c2cccc(F)c2)NS(=O)(=O)c2ccccc21`, the IC50 in assay [1] came to 3.19 µM; in assay [3] it was 9.93 µM. Besides, in assay [2], the Ratio IC50 turned out to be 0.3. The inhibition of growth at 100 µM in assay [4] came out at 53%.

As to `COc1cccc(/C=C2\NS(=O)(=O)c3ccccc3C2=O)c1`, the values for the IC50 in assay [1] and in assay [3] were > 200 µM and 1.04 µM, respectively. For the same compound, in assay [2], the Ratio IC50 is > 190. The inhibition of growth at 100 µM in assay [4] amounted to 39%. Besides, the inhibition result in assay [7] is “Active”.

In the case of `O=C1/C(=C/c2ccccc2Br)NS(=O)(=O)c2ccccc21`, the figures for the IC50 in assay [1] and in assay [3] were > 200 µM and 7.43 µM, respectively. Also, the Ratio IC50 in assay [2] was > 1. In assay [4], the inhibition of growth at 100 µM was 53%.

For `COc1ccc(/C=C2\NS(=O)(=O)c3ccccc3C2=O)cc1`, the IC50 was determined as 4.04 µM in assay [1] and 1.53 µM in assay [3]. In assay [2], the Ratio IC50 was found to be 2.6. Further, in assay [4], the inhibition of growth at 100 µM stood at 11%.
